{"source": "paper PMC3544278", "about": "(Journal of Medicinal Chemistry, 2012)", "key": {"[1]": {"assay": "Biodistribution of [11C]-radiotracers in rat brain", "format": "in vivo", "conditions": "mean (n = 5) ± SD", "in_short": "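Conscious restrained rats (n = 5/time point) received 30–60 MBq [11C]-radiotracer (70–170 GBq/μmol; 0.3–0.8 nmol) iv by tail vein in buffered saline with 0.5% Tween 80. After decapitation, brain regions were excised, blotted, weighed, gamma-counted and decay-corrected against injected-dose standards. SUV = %ID/g […] body weight (kg). Blocking groups got an FAAH inhibitor (2 mg/kg ip, saline/Tween 80) or vehicle 30 min before. Student's t test.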"}, "FAAH": {"target": "T1, FAAH (Rattus norvegicus, UniProt P97612)", "T1 sequence (P97612 1-579)": "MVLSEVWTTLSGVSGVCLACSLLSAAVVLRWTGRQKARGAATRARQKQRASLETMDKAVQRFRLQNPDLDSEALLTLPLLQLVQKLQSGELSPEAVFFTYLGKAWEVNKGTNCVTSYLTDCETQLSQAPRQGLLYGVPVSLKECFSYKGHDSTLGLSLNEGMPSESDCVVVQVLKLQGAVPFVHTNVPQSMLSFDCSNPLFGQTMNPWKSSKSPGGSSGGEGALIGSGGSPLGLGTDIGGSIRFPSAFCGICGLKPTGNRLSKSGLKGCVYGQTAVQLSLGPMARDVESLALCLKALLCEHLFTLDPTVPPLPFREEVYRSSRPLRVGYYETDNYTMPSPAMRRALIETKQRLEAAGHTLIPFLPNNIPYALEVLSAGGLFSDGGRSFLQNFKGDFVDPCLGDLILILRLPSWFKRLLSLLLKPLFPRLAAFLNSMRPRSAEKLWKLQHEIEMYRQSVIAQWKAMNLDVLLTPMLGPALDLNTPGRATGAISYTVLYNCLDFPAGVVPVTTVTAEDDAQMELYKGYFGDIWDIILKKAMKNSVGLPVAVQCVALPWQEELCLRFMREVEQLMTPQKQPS", "assay": "Irreversible binding of [11C]-radiotracers to FAAH in rat brain parenchyma", "format": "in vivo"}}, "note": "Marks after values point to notes of the source that are not given here.", "data": [{"molecule": "O=C(NC1CCCCC1)Oc1cc(O)cc(-c2ccccc2)c1", "note": "[[^11C]1, [^11C-carbonyl]N-cyclohexyl-5-hydroxy[1,1′-biphenyl]-3-ylcarbamic acid ester]", "values": [{"measurement": "Regional brain uptake, cortex (2 min)", "setting": "[1]; 2 min post iv injection", "value": "2.40 ± 0.18", "unit": "SUV"}, {"measurement": "Regional brain uptake, hypothalamus (2 min)", "setting": "[1]; 2 min post iv injection", "value": "1.61 ± 0.23", "unit": "SUV"}, {"measurement": "Regional brain uptake, cortex (40 min)", "setting": "[1]; 40 min post iv injection", "value": "2.49 ± 0.25", "unit": "SUV"}, {"measurement": "Regional brain uptake, hypothalamus (40 min)", "setting": "[1]; 40 min post iv injection", "value": "1.14 ± 0.13", "unit": "SUV"}, {"measurement": "Regional brain uptake, cortex (40 min, blocked)", "setting": "[1]; 40 min post iv injection, pretreated with compound 2 (2 mg/kg, ip)", "value": "0.36 ± 0.04 ^b SUV"}, {"measurement": "% bound (irreversibly) at 60 min postinjection", "setting": "FAAH", "value": "about 90%"}]}]}
